Key:
Assay type in all cases: cell-based
[1] = test system: cyclin A, cyclin E, CDK2 in MDA-MB-231 cells; assay: Western blot of cell cycle regulatory proteins; conditions: MDA-MB-231, 48 h; compounds together with 1 nmol/L E2
Method in brief: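 MDA-MB-231 cells in DMEM/F12 with 10% charcoal-stripped FBS, seeded at 2×10^5 cells/well, treated 48 h with 1 nmol/L E2 plus test compound at several concentrations. Run on 12% SDS-PAGE, transferred to PVDF, probed overnight at 4 °C for cyclin A, cyclin E and CDK2, with ECL detection. GAPDH served as loading control; three independent experiments.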

MDA-MB-231 cells = assay: MTT anti-proliferation assay, MDA-MB-231; conditions: Homo sapiens, MDA-MB-231, 48 h, read-out: MDA-MB-231 inhibition (%)
Method in brief: (§1)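 MCF-7 or MDA-MB-231 cells seeded at 10^5 cells/mL in phenol red-free DMEM/F12 with 10% charcoal-stripped FBS. Exposed to test compound at 0.01–100 μmol/L for 48 h (37 °C, 5% CO2), then MTT (5 mg/mL stock) for 4 h. Formazan dissolved in DMSO; absorbance read at 570 nm. Inhibition taken relative to DMSO-treated cells set as 100% viability; single-point values at 100 μmol/L final.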

MCF-7 cells = assay: MTT anti-proliferation assay, MCF-7; conditions: Homo sapiens, MCF7, 48 h, read-out: MCF-7 inhibition (%)
Method in brief: as §1

Row | Compound | expression level of CDK2 [1] | expression level of cyclin A [1] | expression level of cyclin E [1] | inhibition at 100 µM (MDA-MB-231 cells) [%] | inhibition at 100 µM (MCF-7 cells) [%]
1 | C[C@]12CC[C@@H]3c4ccc(O)cc4CC[C@H]3[C@@H]1CC[C@@H]2O [Estradiol, 17β-estrodial] | increased the expression | increased the expression | increased the expression | – | –
2 | CC/C(=C(\c1ccccc1)c1ccc(OCCN(C)C)cc1)c1ccccc1 [Tamoxifen] | – | – | – | 80.5 | 93.3

From PMC4186986 (Acta Pharmacologica Sinica, 2014)
